Most compounds without a hit are left out; they make up all but 1.8% or so of the library.
CASP6 VEID inh – human caspase-6 inhibitors, primary screen, biochemical, VEID-R110 fluorescence, single point, set 2; purified caspase-6, Z-VEID-R110 cleavage fluorescence; inhibition, % at 12.5 µM; actives 0.53% (n = 350,000); AID 686996, 2013;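 active = mean inhibition across replicates at least about 35%, with every replicate also reaching that limit, limit read from the data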;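 note: 0% = median of neutral control wells and 100% = no fluorescence left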
TDP2 absorb – human TDP2 enzyme inhibitors, primary screen, biochemical, epi absorbance, recombinant enzyme | Tyrosyl-DNA phosphodiesterase 2 (Homo sapiens), O95551 | T5PNP hydrolysis, p-nitrophenol absorbance 415 nm | inhibition, % at 12.8 µM | actives 0.34% (n = 370,000) | AID 720702, 2013;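 active = inhibition above the mean of all tested compounds plus 3 SD, set per campaign, cut at about 25% in these data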;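 note: 0% = DMSO with enzyme and 100% = buffer with substrate but no TDP2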
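Incubation: 2 h at 37 °C; Test system: recombinant human TDP2; Quantity: enzyme 120 nM; Read-out basis: percent inhibition; Medium: 50 mM Tris-HCl pH 7.5 with Mg2+, KCl, DTT, BSA; Repeats: single replicate; Compound: 12.8 µM single point, 1% DMSO; Signal: epi absorbance; Reagent: 5 mM T5PNP chromogenic substrate; Benchmarks: no-enzyme high, DMSO-plus-enzyme low.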
NSD2 inh – NSD2 histone methyltransferase inhibitors, primary screen, biochemical, AlphaScreen, single concentration, set 2; actives 0.54% (n = 310,000); NSD2 peptide methylation, 120 min; inhibition, % at 12.5 µM; in the data active = inhibition above about 50%
LEDGF integ inh – blockers of LEDGF/p75-dependent integrase strand transfer – biochemical, TR-FRET, high throughput, primary screen. actives 0.64% (n = 370,000). TR-FRET IN-LEDGF/p75 DNA integration, Eu/Cy5. HIV-1 integrase (with human LEDGF/p75). AID 743269, 2014. inhibition, % at 3.7 µM;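 active = inhibition above the screen-wide mean plus 3 SD, cut at about 13% in these data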;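 note: signal is the Cy5 over europium emission ratio at 671 and 618 nm; 0% = plate median of compound wells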
UHRF1 MBD2 ctr – UHRF1 methylated DNA binding inhibitors, primary screen, counter-screen for MBD2 inhibitor project, biochemical, TR-FRET, human UHRF1, single concentration. E3 ubiquitin-protein ligase UHRF1 (Homo sapiens), Q96T88. UHRF1 binding to methylated oligo. inhibition, % at 4.4 µM. actives 0.75% (n = 370,000). AID 687016, 2013; in the data active = inhibition above about 21%;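 note: UHRF1 SRA domain binding a hemimethylated CpG hairpin DNA probe; 0% = median of test compound wells and 100% = reference inhibitor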
MBD2 DNA inh – inhibitors of MBD2 binding to methylated DNA, primary screen, biochemical, TR-FRET, DNA-binding domain, human; MBD2 binding to methylated oligonucleotide; inhibition, % at 4.4 µM; Methyl-CpG-binding domain protein 2 (Homo sapiens), Q9UBB5; AID 686964, 2013; actives 0.31% (n = 370,000); in the data active = inhibition above about 13%
Target sequence (Q9UBB5 whole entry, looked up, the tested form may be a part): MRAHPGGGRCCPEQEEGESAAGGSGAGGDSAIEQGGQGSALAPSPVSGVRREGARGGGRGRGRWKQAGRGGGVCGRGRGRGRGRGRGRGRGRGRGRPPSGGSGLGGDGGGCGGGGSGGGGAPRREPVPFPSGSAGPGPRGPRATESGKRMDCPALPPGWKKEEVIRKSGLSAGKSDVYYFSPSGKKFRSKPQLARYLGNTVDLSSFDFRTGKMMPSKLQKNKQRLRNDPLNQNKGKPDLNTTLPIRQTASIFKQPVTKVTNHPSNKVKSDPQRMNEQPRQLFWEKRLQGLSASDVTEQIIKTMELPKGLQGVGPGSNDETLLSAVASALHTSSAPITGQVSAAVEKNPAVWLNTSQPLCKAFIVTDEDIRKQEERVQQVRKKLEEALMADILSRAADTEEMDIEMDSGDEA
Active calls of the source: *; . = no result given.

SMILES	CASP6 VEID inh	TDP2 absorb	NSD2 inh	LEDGF integ inh	UHRF1 MBD2 ctr	MBD2 DNA inh
COC(=O)c1sccc1NC(=O)c1csc(C)c1	.	-12	-5	5	22*	5
CCNC(=O)C[C@H]1CC[C@@H]2[C@@H](COc3ccc(NC(=O)Nc4cccc(C)c4)cc3C(=O)N2C)O1	2	.	.	.	.	.
O=C(O)c1cccc(S(=O)(=O)NNc2ccccc2C(F)(F)F)c1	40*	-5	-2	1	-1	-1
O=C(Nc1ccc(F)cc1F)Nc1csc2ccccc12	-3	-10	-2	-5	33*	0
O=C(COC(=O)c1ccc([N+](=O)[O-])s1)c1ccc[nH]1	99*	35*	-1	4	-3	3
O=C(COC(=O)c1ccc[nH]c1=O)NC1CCCCCC1	1	14	8	-5	56*	0
CC(OC(=O)c1n[nH]c2ccccc12)C(=O)Nc1ccccc1[N+](=O)[O-] (stereo not drawn)	36*	4	0	0	-3	4
O=C(Nc1ccccc1C(F)(F)F)NC1(C(=O)N2CCOCC2)CCCCC1	86*	3	.	25*	34*	16*
CNC(=O)C[C@H]1CC[C@@H]2[C@H](COC[C@H](O)CN2C(=O)Nc2cccc(OC)c2)O1	1	.	.	.	.	.
Cc1ccc(C(=O)CCC(=O)Nc2ccc(C)cn2)cc1	-2	-19	-1	5	29*	-4
O=C(Oc1c(CN2CCOCC2)cc(Cl)c2cccnc12)c1ccccc1F	-2	-8	2	-4	22*	13
CCN1[C@@H]2c3ccc(-c4cccc(F)c4)c(=O)n3C[C@@H]2[C@@H](CO)[C@@H]1C(=O)N1CCCCC1	3	.	.	.	.	.
CCCCNC(=O)NCCN1CCOCC1	9	11	7	-4	35*	5
COc1ccc(NC(=O)N(C)C[C@H]2OCCCC[C@@H](C)Oc3ccc(NC(=O)CCCN(C)C)cc3C(=O)N([C@H](C)CO)C[C@H]2C)cc1	-1	.	.	.	.	.
C[C@@H]1CN([C@H](C)CO)C(=O)c2cc(NC(=O)CCN3CCOCC3)ccc2O[C@@H]1CN(C)Cc1ccc2c(c1)OCO2	-1	.	.	.	.	.
Cc1cc(C)c(-c2cc(NC(=O)COC(=O)c3ccc(NC(=O)CC#N)cc3)n(-c3ccccc3)n2)cc1C	-3	-8	-2	-1	26*	11
COc1ccccc1NS(=O)(=O)c1cccc(NC(=O)Nc2ccc(Cl)cc2)c1	6	-21	0	5	26*	4
NS(=O)(=O)c1ccc(NCc2cnc3ccccc3n2)cc1	1	4	5	4	-5	0
O=C(C[C@H]1C[C@@H]2c3cc(NC(=O)C4CCOCC4)ccc3O[C@@H]2[C@H](CO)O1)NCc1ccccc1F	0	.	.	.	.	.
COc1ccc(-c2cc3ccc(OCC(C)=O)cc3oc2=O)cc1OC	0	-16	1	-1	-2	-8
CCOc1ccc(Nc2nc(Cc3nnc(SCC(=O)NC4CCCCC4)n3C)cs2)cc1	.	1	3	-1	-5	4
Cc1ccc(N2C(=O)Cc3ccccc3C2=O)cc1	50*	-5	-5	-2	-4	0
CCS(=O)(=O)Nc1ccc2c(c1)C(=O)N(C)[C@H]1CC[C@H](CC(=O)NCCCN3CCOCC3)O[C@H]1CO2	39*	.	.	.	.	.
O=C(C1CCC1)N1C[C@H]2[C@@H](c3ccccc31)[C@H](CO)N2C(=O)c1ccccc1F	1	.	.	.	.	.
Cc1noc(C)c1NC(=O)N(C)C[C@H]1OCc2ccccc2-c2c(n(C)c3ccccc23)C(=O)N([C@H](C)CO)C[C@@H]1C	2	.	.	.	.	.
SMILES	CASP6 VEID inh	TDP2 absorb	NSD2 inh	LEDGF integ inh	UHRF1 MBD2 ctr	MBD2 DNA inh
O=C(O)c1cc(Nc2cc(Cl)c3nonc3c2[N+](=O)[O-])ccc1O	49*	-13	16	1	-4	-16
CN(C)C(=O)c1cn(-c2ccccc2)nc1-c1cccs1	.	-4	-2	17*	1	0
COc1ccc(Br)cc1C1CC(=O)N2CN(C)CSC2=C1C#N (stereo not drawn)	35*	-1	.	3	-6	-3
CCC(=O)N(C)C[C@H]1N[C@@H](CO)[C@H]1c1ccc(-c2cccc(C#N)c2)cc1	-1	.	.	.	.	.
CC(=O)NCCCC[C@@H]1NC(=O)[C@@H]2C[C@H](C(=O)NCc3ccc(F)cc3)[C@H](c3ccc(O)cc3)N2C1=O	3	.	.	.	.	.
COc1cccc(NC(=O)N(C)C[C@@H]2Oc3cc(/C=C/c4ccccc4)ccc3S(=O)(=O)N([C@@H](C)CO)C[C@H]2C)c1	1	.	.	.	.	.
CSCCC(NC(=O)COc1ccccc1)C(=O)N(C)CC(=O)Nc1c(C)cccc1C (stereo not drawn)	42*	6	-1	0	0	-1
CO[C@H]1CN(C)C(=O)c2ccc(NS(=O)(=O)c3cccc(Cl)c3)cc2OC[C@@H](C)NC[C@@H]1C	-1	.	.	.	.	.
O=C1CS/C(=N\N=C\c2ccccc2Cl)N1CC1CC1	1	4	5	1	25*	11
Cc1ccc(NC(=O)Cn2cccc2)c(Br)c1	.	7	0	-1	1	-5
COc1ccc(-c2c(C)n([O-])c(C)c(C)[n+]2=O)cc1OC	.	7	-2	2	23*	8
O=c1oc2ccccc2c(NCCO)c1[N+](=O)[O-]	3	-10	-4	1	41*	1
CN1C(=O)c2cc(NC(=O)C3CCCC3)ccc2OC[C@H]2O[C@@H](CC(=O)NCC3CC3)CC[C@@H]21	3	.	.	.	.	.
OC[C@@H]1[C@@H](c2ccccc2)C2(CN(CC3CCOCC3)C2)N1Cc1nccs1	0	.	.	.	.	.
COc1ccccc1CNC(=O)C[C@H]1C[C@@H]2c3cc(NC(=O)NC4CCCC4)ccc3O[C@@H]2[C@@H](CO)O1	-2	.	.	.	.	.
COc1ccc(NS(=O)(=O)c2cccs2)c(OC)c1	.	-4	-1	4	7	3
CSc1nnc(CNS(=O)(=O)c2ccc(Cl)cc2)n1C	0	-3	-5	-1	26*	-3
CCCc1nc2c3ccccc3ccn2c1Cc1ccc(C)cc1	-8	-1	.	-2	18	2
C[C@@H]1CN([C@@H](C)CO)C(=O)c2cc(NS(=O)(=O)c3ccc(Cl)cc3)ccc2O[C@H]1CN(C)C	5	.	.	.	.	.
CNC(=O)C[C@H]1CC[C@@H]2[C@H](COc3ccc(NC(=O)c4ccc(F)c(F)c4)cc3C(=O)N2C)O1	-2	.	.	.	.	.

From PubChem
